This is a sample that favours compounds with a hit; in the whole collection about 2.4% have one here.
HNF4A DNA FP = change in binding of human HNF4 alpha to DNA; P41235; HNF4a-FITC DNA binding, fluorescence polarization, 1 h; activity change, % at 10 µM; hit rate 0.3% among 360,000; AID 1224865; in the data active = activity change above about 30%, passing the limit was not always enough
Target sequence (P41235 whole entry, looked up): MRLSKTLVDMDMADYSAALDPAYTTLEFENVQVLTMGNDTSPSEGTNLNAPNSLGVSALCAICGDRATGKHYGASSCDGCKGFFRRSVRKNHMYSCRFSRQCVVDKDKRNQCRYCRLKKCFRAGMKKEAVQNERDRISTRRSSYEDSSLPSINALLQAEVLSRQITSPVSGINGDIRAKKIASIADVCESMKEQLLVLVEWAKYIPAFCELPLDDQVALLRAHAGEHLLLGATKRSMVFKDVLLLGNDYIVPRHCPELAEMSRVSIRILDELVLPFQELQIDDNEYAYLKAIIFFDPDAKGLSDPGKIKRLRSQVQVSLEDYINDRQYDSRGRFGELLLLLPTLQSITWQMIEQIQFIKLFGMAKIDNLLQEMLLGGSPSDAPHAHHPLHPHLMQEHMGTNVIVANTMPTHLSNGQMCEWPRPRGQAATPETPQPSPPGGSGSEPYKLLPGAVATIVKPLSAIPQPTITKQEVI
Rin1-Abl PPI inh = blocks binding of human Rin1 to Abl; P00519+Q13671; TR-FRET Rin1/Abl binding, biochemical; inhibition, % at 7.35 µM; hit rate 0.4% among 360,000; AID 588664; in the data active = inhibition above about 5%, passing the limit was not always enough
CSN deneddyl inh = inhibitors of human CSN-mediated cullin deneddylation; Q92905; Purified CSN, SCF-Nedd8-OG deneddylation, fluorescence polarization; inhibition, % at 12.5 µM; hit rate 0.38% among 360,000; AID 651999;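 active = pattern-corrected inhibition above about 35%, with an unprinted fluorescence ratio check between 0.5 and 1.5, limit read from the data, passing the limit was not always enough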;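 also: 0% = enzyme with substrate and 100% = substrate without enzyme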
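Material: human Csn5 produced in HEK293T cells; Input: enzyme 0.24 nM; Reagent: SCFSkp2-Nedd8OG substrate at 10 nM final; Dosing: 12.5 µM compound; Incubation: 90 min reaction at room temperature; Detection: fluorescence polarization of the substrate; Evaluation: % inhibition of substrate cleavage by Csn5; Control set: substrate-only high control, full reaction low control.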
Rpn11 block = blocks the human proteasome subunit Rpn11; AID 588493; human 26S proteasome, Ub4-pepOG fluorescence polarization; 20S core pre-blocked with epoxomicin; inhibition, % at 20 µM; hit rate 0.59% among 360,000; O00487;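 active = inhibition at 20 µM, scaled to each plate's controls, above about 33%, limit read from the data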
TPT1 inhibitor = blocks Candida albicans tRNA 2'-phosphotransferase; hit rate 0.81% among 300,000; AID 1962; recombinant caTPT1, FP RNA substrate dephosphorylation; inhibition, % at 5 µM;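 active = inhibition above the mean of all tested compounds plus 3 SD, set per screening campaign, cut at about 24% in these data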;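 also: plate controls were DMSO alone for no effect and ferristatin control at 100 nM for full effect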
Neddyl block = inhibitors of human cullin neddylation | P61081+Q13564 | TR-FRET cullin neddylation, biochemical | inhibition, % at 25 µM | hit rate 0.58% among 360,000; in the data active = inhibition above about 36%
Rin1 Abl conf = Rin1-Abl interaction inhibition confirmation. shares compounds with Rin1-Abl PPI inh. TR-FRET Rin1-Abl binding, purified proteins. inhibition, % at 7.35 µM. hit rate 49% among 1,300
GFP quencher = GFP fluorescence interference artifact. shares compounds with Rin1-Abl PPI inh. inhibitors/quenchers counterscreen. inhibition, % at 6.75 µM. hit rate 8.5% among 1,300. AID 602125;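 also: ABL1-eGFP fusion protein alone without its partner RIN1-SBP; 0% = protein with vehicle and 100% = wells lacking protein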
Numbers without * were called inactive; . = not tested or not shown. Rule as the data show it, unless noted: active = inhibition above about 6.5%; inactive = the rest.

SMILES | HNF4A DNA FP | Rin1-Abl PPI inh | CSN deneddyl inh | Rpn11 block | TPT1 inhibitor | Neddyl block | Rin1 Abl conf | GFP quencher
CC(=O)Nc1ccc(NC(=O)COC(=O)c2ccccn2)cc1 | -2.2 | 0.3 | -1.9 | -2.2 | 0.8 | -2.3 | . | .
CCc1nc(SCC(=O)NCCc2ccc(OC)c(OC)c2)c2c(=O)n(C)c(=O)n(C)c2n1 | 2.5 | 10.2* | 2.9 | -2.1 | -0.8 | 3.3 | 16.2* | 0.9
CN(Cc1ccccc1)C(=O)c1nc2ccccn2c1CN1CCc2sccc2C1 | -1.6 | 9.8* | -6.6 | 4.0 | 1.1 | 17.0 | -1.9 | -0.9
COc1ccc(/C=N/NC(=O)c2ccc(F)cc2)cc1CN1CCc2cc(OC)c(OC)cc2C1C (stereo not drawn) | 1.9 | -0.7 | 5.4 | 11.2 | 1.0 | 1.5 | . | .
O=C1C(Nc2ccccc2)=CC(c2ccc(O)cc2)N1c1ccccc1 (stereo not drawn) | 1.2 | -2.2 | 1.8 | -11.3 | 2.2 | 35.7 | . | .
COCCC1CCCCN1C(=O)c1ccc(OC2CCN(C(C)=O)CC2)c(OC)c1 (stereo not drawn) | 5.5 | 12.9* | -1.0 | 5.5 | 2.9 | -1.6 | -0.7 | -0.3
CN=c1scc(C)n1/N=C/c1ccc(O)c(O)c1O | -3.9 | 35.7* | 0.9 | -0.8 | 1.8 | -36.2 | 20.9* | 20.4*
COc1ccc(C(=O)Nc2ccccc2C(=O)Nc2ccccc2C(=O)O)cc1 | 2.6 | 5.6* | 1.5 | 3.0 | -4.3 | 28.1 | 4.7 | 0.0
COc1ccc(Cl)cc1-c1cc(C(=O)NCc2ccccc2)[nH]n1 | 3.1 | -4.6 | -1.4 | -7.2 | . | -18.8 | . | .
CC1CCN(C(=O)c2[nH]cnc2C(=O)NC2CCN(C(=O)OC(C)(C)C)CC2)CC1 | -3.1 | 10.0* | -1.1 | -5.0 | . | 0.8 | 4.2 | -0.6
CN=c1scc(-c2cccs2)n1/N=C/c1ccc(O)c(O)c1O | 1.8 | 8.8* | 5.7 | 10.9 | -1.2 | -18.9 | 9.7* | 12.6*
CC1(C(=O)NS(=O)(=O)c2ccccc2Cl)CCN1C(=O)CCc1cccs1 (stereo not drawn) | 0.7 | -3.8 | 3.4 | -5.4 | . | -14.0 | . | .
Cc1sc2ncn(CC(=O)NCC(=O)N3CCN(c4ccccc4F)CC3)c(=O)c2c1C | -3.3 | 25.7* | -1.7 | -1.1 | -2.8 | 4.4 | -0.1 | -5.8
COc1cc(S(=O)(=O)Nc2ccccc2)ccc1NC=O | -0.5 | 5.4* | -1.1 | -0.5 | -3.9 | -4.8 | -1.6 | 0.7
COc1c2c(cc3oc(C)cc(=O)c13)OC(C(C)(C)OC1OC(CO)C(O)C(O)C1O)C2 (stereo not drawn) | 1.4 | 5.6 | -8.0 | -12.4 | -4.7 | 36.7 | . | .
Nc1ncnc2c1ncn2[C@@H]1O[C@H](CNCc2ccc(OCC(=O)Nc3nccs3)cc2)[C@@H](O)[C@H]1O | -2.0 | -0.3 | 2.4 | 4.0 | . | -12.0 | . | .
COc1cc(C2C=C(Nc3ccccc3)C(=O)N2c2ccccc2)ccc1O (stereo not drawn) | -1.4 | 7.1* | -2.9 | -0.9 | 6.0 | 30.0 | -2.5 | -0.9
COc1ccc(CC(=O)OC(C)C(=O)c2ccc(C)cc2)cc1 (stereo not drawn) | -2.6 | -3.5 | -2.5 | -5.9 | -0.5 | 4.0 | . | .
COc1ccc(C(=O)Nc2ccc(O)cc2C(=O)O)cc1 | -4.8 | 10.9* | -12.7 | 10.2 | -0.6 | 3.2 | 9.8* | 1.8
CCCN(CC(=O)Nc1ccc(F)c(F)c1F)C(=O)c1cc([N+](=O)[O-])ccc1N1CCOCC1 | 2.8 | -3.6 | 1.6 | 1.8 | 0.7 | -9.6 | . | .
CCOC(=O)c1ccc(CC(=O)c2oc3cc(O)ccc3c2C)o1 | 5.0 | 1.2 | 11.5 | 10.8 | 2.5 | . | . | .
Cc1cccc(C)c1NC(=O)C(c1ccccc1)n1c(-c2ccccc2)nc2ccccc21 (stereo not drawn) | 3.3 | . | 4.4 | . | . | 0.6 | . | .
CC(C)(C)NC(=O)C(c1ccccc1)n1c(-c2ccc(-c3ccccc3)cc2)nc2ccccc21 (stereo not drawn) | 2.7 | . | -1.3 | . | . | -76.1 | . | .
Cn1cnnc1SCC(=O)Nc1ccccc1 | 0.8 | 1.1 | -5.2 | -4.5 | -0.8 | -10.3 | . | .
O=C(Nc1ccc(S(=O)(=O)Nc2ncccn2)cc1)C1=COCCO1 | 13.1 | 0.4 | -1.2 | 16.6 | 10.7 | 12.9 | . | .
